KCNQ1 pot = potentiators or activators of KCNQ1 channel, primary screen, cell-based, thallium flux, high-throughput | B-score at 10 µM | CHO-K1 KCNQ1, thallium flux FluxOR fluorescence; active compounds read high | AID 2648, 2010 | 310,000 compounds, 0.35% hits;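 active means fluorescence ratio B-score, a plate-corrected score, at least three library SD, with initial intensity B-score within 5 SD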
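System: CHO-K1 cells stably expressing KCNQ1 / Medium: assay buffer for compound exposure, DMSO matched across wells / Reagent: thallium- and potassium-containing depolarizing buffer / Compound: one concentration, matched DMSO / Incubation: 20 min compound pretreatment at room temperature / Measured by: kinetic FluxOR fluorescence, 10 s baseline plus 110 s post-stimulus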
KCC2 mod = KCC2 cotransporter modulators, thallium flux, primary screen, cell-based, HEK293 KCC2, FluoZin-2 fluorescence, MLSMR; B-score of Tl+ flux slope (higher = more flux/activation; lower = inhibition) at 10 µM; AID 1456, 2008; KCC2 cells, thallium flux FluoZin-2 fluorescence; 190,000 compounds, 2.2% hits;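 active means thallium flux slope and its plate-corrected score both differing from the plate sample mean at a set confidence after two filtering rounds, in either direction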;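 further: slope of fluorescence scaled to starting intensity during 10 to 20 s after thallium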
KCNQ1 inh = inhibitors of human KCNQ1 channel, primary screen, cell-based, thallium flux, high-throughput | CHO-K1 KCNQ1, FluxOR thallium flux fluorescence; active compounds read high | B-score at 10 µM | 310,000 compounds, 1.3% hits | AID 2642, 2010;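 active means compounds whose thallium flux B-score, printed positive for inhibition, exceeds three library SD while starting fluorescence stays within three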;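 further: channel opened by potassium depolarization with thallium stimulus after 20 min compound exposure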
hERG protect = hERG rescue from dofetilide block, primary screen, cell-based, CHO-hERG, FluxOR thallium flux, dofetilide IC70; dofetilide IC70 present; activation (rescue from dofetilide block), less the hit threshold, % at 10 µM; 310,000 compounds, 0.51% hits; AID 1511, 2009;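 active means activation above the mean of controls blocked by dofetilide plus 5 SD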;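 further: thallium influx through hERG after potassium depolarization seen as dye fluorescence rise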
KCNK9 block = KCNK9 potassium channel inhibitors, primary screen, HEK293 cells, thallium flux; Potassium channel subfamily K member 9 (Homo sapiens), Q9NPC2; FluxOR thallium flux fluorescence; active compounds read low; B-score at 10 µM; 310,000 compounds, 1.2% hits; AID 488922, 2010;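 active means ratio B-score over 3 SD below the library mean, with starting fluorescence within 5 SD of its mean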;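 further: negative B-score means less thallium flux so channel inhibition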
KCNK3 inh = human KCNK3 channel inhibitors, primary screen, CHO cells, FluxOR thallium flux, B-score; Potassium channel subfamily K member 3 (Homo sapiens), O14649; FluxOR fluorescence; active compounds read low; B-score at 10 µM; 340,000 compounds, 0.84% hits; AID 602410, 2012;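 active means B-score under library mean minus 4 SD, starting fluorescence ratio at most library mean plus 5 SD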;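 further: more negative B-score means stronger inhibition of thallium flux through KCNK3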
KCNQ1 inh valid = KCNQ1 potassium channel inhibitors, confirmation, cell-based, Tl flux, duplicate. shares compounds with KCNQ1 inh. KCNQ1 cell line, FluxOR thallium flux fluorescence. inhibition, % at 10 µM. 1,600 compounds, 93% hits;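 active means primary screen active, with duplicate mean exceeding buffer control mean plus 3 SD of buffer wells, cut at about 28% in these data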;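 further: 0% = buffer control ratio and 100% = XE991 inhibitor control ratio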
CHO Tl flux = thallium flux effects in parental CHO cells, counter-screen for KCNQ1 inhibitor project, cell-based, Tl flux; shares compounds with KCNQ1 inh; parental CHO-K1, FluxOR thallium flux fluorescence ratio; active compounds read low; zero means no signal rise above baseline; fluorescence ratio (Tl flux) at 10 µM; 1,600 compounds, 21% hits;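 active means mean of duplicate thallium-flux fluorescence ratios in parental host cells more than 5 SD below the buffer control mean, cut at about 0.38 in these data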;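 further: ratio is peak minus minimum fluorescence divided by baseline fluorescence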
KCNQ1 APC inh = KCNQ1 channel inhibitors, confirmation, orthogonal assay, cell-based, automated electrophysiology; shares compounds with KCNQ1 inh; KCNQ1-CHO cells, automated patch clamp current; calls only at 10 µM; 490 compounds, 20% hits; AID 624120, 2012;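 active means KCNQ1 current drop exceeding 3 SD of negative control wells, seen in both duplicate runs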;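 further: steady state current during a 2 s step from -80 to +40 mV; negative values mean current inhibition and positive values mean potentiation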
KCNQ2 inh = KCNQ2 channel inhibition, selectivity assay for KCNQ1 inhibitor project, cell-based | shares compounds with KCNQ1 inh | KCNQ2 cells, FluxOR thallium flux fluorescence | inhibition, % at 10 µM | 1,600 compounds, 71% hits | AID 651746, 2012;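 active means mean percent inhibition of the KCNQ2 thallium signal more than 5 SD above the buffer-only control wells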;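 further: KCNQ2 expressed in CHO cells; 0% = buffer control wells and 100% = XE-991 inhibitor control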
Target sequence (O88943 whole entry, looked up): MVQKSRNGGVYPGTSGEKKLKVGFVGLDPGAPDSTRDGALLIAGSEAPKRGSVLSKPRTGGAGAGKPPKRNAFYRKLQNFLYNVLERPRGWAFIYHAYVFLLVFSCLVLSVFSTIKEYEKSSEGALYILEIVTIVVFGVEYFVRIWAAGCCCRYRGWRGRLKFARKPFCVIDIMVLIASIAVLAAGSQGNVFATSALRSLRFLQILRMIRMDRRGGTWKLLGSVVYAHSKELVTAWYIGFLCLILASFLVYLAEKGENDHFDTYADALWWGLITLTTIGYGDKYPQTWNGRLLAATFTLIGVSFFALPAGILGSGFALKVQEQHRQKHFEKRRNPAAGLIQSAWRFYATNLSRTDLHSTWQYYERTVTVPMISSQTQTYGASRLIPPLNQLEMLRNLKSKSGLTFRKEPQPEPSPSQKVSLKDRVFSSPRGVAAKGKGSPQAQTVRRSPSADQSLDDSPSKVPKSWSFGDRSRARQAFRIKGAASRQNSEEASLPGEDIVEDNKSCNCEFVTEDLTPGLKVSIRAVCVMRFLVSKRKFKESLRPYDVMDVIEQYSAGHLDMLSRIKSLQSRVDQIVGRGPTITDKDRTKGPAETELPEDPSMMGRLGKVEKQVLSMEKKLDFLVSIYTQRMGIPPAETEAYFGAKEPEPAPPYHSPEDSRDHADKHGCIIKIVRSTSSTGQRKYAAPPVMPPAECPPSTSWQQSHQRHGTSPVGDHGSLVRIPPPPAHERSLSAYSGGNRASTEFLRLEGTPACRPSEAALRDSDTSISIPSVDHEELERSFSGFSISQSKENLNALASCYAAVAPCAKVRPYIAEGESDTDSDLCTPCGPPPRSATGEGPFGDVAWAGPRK
KCNQ1-KCNE1 inh = KCNQ1/KCNE1 channel inhibition, selectivity assay for KCNQ1 inhibitor project, CHO-K1 cells, thallium flux, FluxOR. shares compounds with KCNQ1 inh. FluxOR thallium flux fluorescence. inhibition, % at 10 µM. 1,600 compounds, 77% hits. AID 652147, 2013;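 active means mean percent inhibition of duplicate wells above the buffer-only control mean plus 3 SD of those controls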;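 further: 0% = buffer only wells and 100% = XE-991 inhibitor control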
* hit, by the source's call; i = inactive; · = no result shown; + = active, no number. Hits are enriched below; roughly 4.1% of the tested compounds scored in any of these assays.

SMILES	KCNQ1 pot	KCC2 mod	KCNQ1 inh	hERG protect	KCNK9 block	KCNK3 inh	KCNQ1 inh valid	CHO Tl flux	KCNQ2 inh	KCNQ1-KCNE1 inh	others
CSc1nc2ccc(NS(=O)(=O)c3ccc(Cl)s3)cc2s1	i	-1.2	7*	-13	i	i	103*	0.43	i	70%*
Cc1cc(C2(c3ccc(O)c(C)c3)C(=O)Nc3ccccc32)ccc1O	i	-0.69	7*	-6	i	i	0	0.47	i	i
O=C(Nc1cccc(Cl)c1)N(CCN1CCOCC1)Cc1ccccc1F	i	0.078	i	-19	i	i	·	·	·	·
CCCCn1c(N)c(N(Cc2ccccc2OC)C(=O)C(C)C)c(=O)[nH]c1=O	i	·	i	-5	i	i	·	·	·	·
CCc1ccc(NC(=O)CSc2nccn(-c3ccc4c(c3)OCCO4)c2=O)cc1	i	·	i	-14	i	i	·	·	·	·
O=C(CCS(=O)(=O)c1ccccc1)Nc1nc2c(s1)COc1ccccc1-2	i	-0.78	6*	-22	i	i	54*	0.51	59%*	54%*
CC(N=c1ccccn1C(=O)Nc1ccc(Cl)cc1)c1ccco1 (stereo not drawn)	i	0.61	10*	-7	i	·	62*	0.49	61%*	i
Cc1ccc(N(C(=O)c2snc(C(N)=O)c2N)C(C(=O)NCc2ccccc2)c2ccncc2)c(C)c1 (stereo not drawn)	i	·	i	-19	i	i	·	·	·	·
N#Cc1ccc(NC(=S)NC(=O)C2CCCCC2)cc1	·	·	·	·	·	i	·	·	·	·
COc1cccc(NC(=O)C(c2ccccc2)N2CCCCC2)c1 (stereo not drawn)	i	0.099	i	-10	i	i	·	·	·	·
O=C(CC1C=CCC1)Nc1ccccc1 (stereo not drawn)	·	·	·	·	·	i	·	·	·	·
CC1CCN(C(=O)c2cc3nc(-c4ccccc4)cc(-c4ccccc4)n3n2)CC1	i	·	6*	-15	i	i	112*	0.44	108%*	182%*	KCNQ1 APC inh=i
CCCn1nc(NC(=O)CC)c2cc3cccc(C)c3nc21	i	·	i	-5	i	i	·	·	·	·
Cc1ccccc1NS(=O)(=O)c1cc(C(=O)N2CCCC2)ccc1Cl	i	·	i	-7	i	i	·	·	·	·
O=C1c2ccsc2SCCN1Cc1c(Cl)cccc1Cl	i	-2.5	8*	-12	i	i	69*	0.42	79%*	86%*
COc1ccc2oc(C(=O)N3CCN(C(c4ccccc4)c4ccccc4)CC3)c(C)c2c1	i	·	9*	-12	i	i	93*	0.44	101%*	114%*	KCNQ1 APC inh=+
O=C(N/N=C/c1cccnc1)c1ccccc1Cl	i	·	i	1	i	i	·	·	·	·
Clc1ccccc1OCCCOc1cccc2cccnc12	i	·	i	-7	i	i	·	·	·	·
Cc1ccc(Cl)cc1N1CCN(C(=O)CCCn2c(=O)c3cccn3c3cccnc32)CC1	i	·	6*	-8	i	i	98*	0.47	107%*	177%*	KCNQ1 APC inh=i
Cc1cccc(Cn2nc(C(C)(C)C)cc2C(=O)Nc2ccc(F)cc2)c1	i	-0.21	12*	-18	i	i	175*	0.22*	144%*	+
CC(C)(C)c1ccc(C(=O)Cn2cnnc2C#N)cc1	i	·	6*	-9	i	i	79*	0.47	i	36%*
O=S(=O)(NCCN1CCN(S(=O)(=O)c2ccccc2F)CC1)c1ccccc1F	·	·	·	·	·	i	·	·	·	·
CCN1CCN(CCNC(=O)c2ccc3nc(-c4cccc(C)c4)c(-c4cccc(C)c4)nc3c2)CC1	i	·	8*	-32	i	i	76*	0.32*	91%*	162%*
COc1ccc(-c2nc(-c3ccc(NC(=O)c4ccncc4)cc3)no2)cc1OC	i	-0.38	12*	-10	i	i	0	0.48	71%*	i
O=C(Nc1ccc(OC(F)(F)F)cc1)Nc1cccnc1	i	-0.03	6*	-7	i	i	40*	0.48	i	i
SMILES	KCNQ1 pot	KCC2 mod	KCNQ1 inh	hERG protect	KCNK9 block	KCNK3 inh	KCNQ1 inh valid	CHO Tl flux	KCNQ2 inh	KCNQ1-KCNE1 inh	others
CCN(C(=O)COC(=O)CNC(=O)c1ccc(C)cc1)c1c(N)n(Cc2ccccc2)c(=O)[nH]c1=O	·	·	·	·	·	i	·	·	·	·
Cc1nn2c(NCCN3CCOCC3)c3c(nc2c1-c1ccccc1)CCCC3	i	-0.64	7*	-20	i	i	58*	0.47	82%*	73%*
CCOC(=O)C1(CC2CC2)CCN(Cc2cnc(-c3ccccc3C)nc2)CC1	i	0.75	7*	-2	i	i	0	0.45	78%*	i
COc1ccc(C(=S)N2CCN(c3ccccc3C)CC2)cc1	i	i	i	-6	i	i	·	·	·	·
CCOC(=O)C1CCN(CC(=O)c2c(C)n(C)c3ccc(OC)cc23)CC1	i	·	i	-6	i	i	·	·	·	·
Cc1cc(C(=O)NC2CCCc3c2cnn3-c2ccc(C)c(C)c2)n(C)n1 (stereo not drawn)	i	·	11*	-15	i	i	102*	0.47	91%*	84%*	KCNQ1 APC inh=i
O=C(Nc1ccc(Cl)cc1)Nc1ccc2c(c1)N1CCN=C1S2	i	0.09	12*	-26	i	i	106*	0.45	65%*	110%*	KCNQ1 APC inh=i
COc1cc2c(cc1OC)/C(=C/C(=O)c1ccc(OC)c([N+](=O)[O-])c1)NCC2	i	·	i	-8	i	i	·	·	·	·

Source: PubChem BioAssay
